The results in this text go back to ChEMBL document CHEMBL3407360, “Proteasome inhibitors with pyrazole scaffolds from structure-based virtual screening” (J Med Chem, 2015).

The structures appear in SMILES notation. Active and inactive are the calls of the source. No cut-off for these calls is given here.

Series [1] is filed under the species Homo sapiens. In words: Inhibition of human 20S proteasome chymotrypsin-like activity preincubated at 10 uM for 30 mins before substrate addition measured over 90 mins by fluorescence assay.
Series [2] relates to BXPC-3. In words: Cytotoxicity against human BxPC3 cells after 72 hrs. It counts as functional, cell-based. In short, it runs like this:
(§1)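 Adherent lines, growing in log phase in DMEM or RPMI 1640 with 10% FBS, were plated at 7,000–10,000 cells/well. Compound was added 24 h later at the final concentration. Viability was measured after 72 h by CellTiter Glo luminescence or CellTiter 96 Aqueous One absorbance.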

For series [3], the system named is BXPC-3. Put plainly: Cytotoxicity against bortezomib-resistant human BxPC3 cells after 72 hrs. It is filed as functional, cell-based. Summed up:
(§2)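 Resistant BxPC-3 sublines were derived by about 6 months of stepwise increasing drug exposure. […] Compound was added 24 h after plating. Viability was read after 72 h by CellTiter Glo luminescence or CellTiter 96 Aqueous One.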

For series [4], the system named is Mus musculus. In words: Toxicity in human LNCAP cells xenografted nude mouse assessed as body weight loss at 5 mg/kg, ip twice a week for 4 weeks. Also noted: dose 5 mg/kg, route intraperitoneal. It is filed as organism-based. Conditions: in vivo, 672 h. Summed up: (§3)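 Male athymic BALB/c nude mice, six weeks old, implanted subcutaneously with LNCaP cells (2 x 10^6 cells/50 µL). At ~100 mm3 tumors, n=5/group received 5 mg/kg ip twice weekly for four weeks in 8% DMSO in HP-β-cyclodextrin and citrate. Tumor volume ((width)2 x length/2) and body weight were measured every 4 days. Tumors were excised and weighed at Day 30.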

In series [5] the test system is RPMI-8226. Put plainly: Inhibition of 20S proteasome chymotrypsin-like in human RPMI8226 cell extracts using Suc-LLVY-AMC as substrate preincubated at 1 to 10 uM for 30 mins before substrate addition by fluorescence assay. It is filed as cell-free. Summed up:
(§4)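 Cytosolic extracts of RPMI 8226 cells served as the proteasome source in place of purified enzyme. Extracts were preincubated with compound, and hydrolysis of Suc-LLVY-AMC (CT-L), Z-LLE-AMC (C-L) or Boc-LRR-AMC (T-L) was read by AMC fluorescence at ex 360/em 460 nm.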

Series [6] has as its system BXPC-3. Put plainly: Cytotoxicity against carfilzomib-resistant human BxPC3 cells after 72 hrs. It counts as functional, cell-based. Summed up: as §2
The test system of series [7] is Liver. In words: Metabolic stability in Balb/c mouse liver microsomes. It is filed as ADME. Summed up: (§5)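 Compound at 1 µM was incubated with 0.5 mg/ml microsomal protein, either pooled Balb/c mouse or pooled human. The buffer was 100 mM Tris-HCl pH 7.4 with an NADPH-generating system (isocitrate, isocitrate dehydrogenase, MgCl2, NADP+). After 5 min preincubation at 37°C, reactions ran 0, 5, 10 or 20 min and were quenched with cold acetonitrile containing phenytoin internal standard. Parent remaining was measured by LC-MS/MS.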
A general note: Microsomes from liver hold many membrane-bound enzymes, among them those of drug oxidation.

Series [8] relates to RPMI-8226. In words: Inhibition of 20S proteasome trypsin-like in human RPMI8226 cell extracts using Boc-LRR-AMC as substrate preincubated at 1 to 10 uM for 30 mins before substrate addition by fluorescence assay. It is filed as cell-free. In short, it runs like this:
as §4

Series [9] has as its system Liver microsome. In words: Metabolic stability in human liver microsomes. It counts as ADME. In short, it runs like this:
as §5

For series [10], the system named is LNCaP. In words: Cytotoxicity against human LNCAP cells after 72 hrs. It counts as functional, cell-based. In short, it runs like this: as §1
Series [11] has as its system RPMI-8226. Put plainly: Inhibition of 20S proteasome caspase-like in human RPMI8226 cell extracts using Z-LLE-AMC as substrate preincubated at 1 to 10 uM for 30 mins before substrate addition by fluorescence assay. It is filed as cell-free. Summed up:
as §4

The subject of series [12] is RPMI-8226. In words: Reversible inhibition of 20S proteasome in human RPMI8226 cell extracts assessed as dissociation half life compound preincubated for 30 mins followed by 25-fold dilution by jump dilution assay. It is filed as cell-based. Summed up: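 RPMI 8226 lysate (30 µg protein) was incubated with 10 µM compound for 30 min at room temperature in 20S assay buffer. Baseline Suc-LLVY-AMC hydrolysis was recorded in a cuvette, then the mixture was rapidly diluted 25-fold in assay buffer and recovery of activity was monitored.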

Series [13] relates to RPMI8266. Put plainly: Cytotoxicity against human […] cells after 72 hrs. It counts as functional, cell-based. In short, it runs like this:
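Suspension RPMI 8226 cells were collected by centrifugation and plated at 10,000 cells/well in medium with 10% FBS. Compound was added 24 h later. Viability was read after 72 h by CellTiter Glo or CellTiter 96 Aqueous One.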

Series [14] deals with LNCaP. Put plainly: Antitumor activity against human LNCAP cells xenografted in nude mouse assessed as tumor growth inhibition at 5 mg/kg, ip twice a week for 4 weeks. It is filed as functional, organism-based. The arrangement: dose 5 mg/kg. Summed up: as §3
The species named for series [15] is Homo sapiens. In words: Induction of human 20S proteasome chymotrypsin-like activity preincubated at 10 uM for 30 mins before substrate addition measured over 90 mins by fluorescence assay.

Regarding `Cc1ccc(OS(=O)(=O)c2cccc(C(F)(F)F)c2)c(-c2cc(-c3ccccc3)n(CC(=O)OCc3scnc3C)n2)c1`, the inhibition entry in series [1] was “Active”. Still for that read-out and setting: the same measure for `Cc1ccc(OS(=O)(=O)c2cc(F)c(Br)c(F)c2)c(-c2cc(-c3ccccc3)n(CCN[C@@H]3CCNC3)n2)c1`: “Active”. Turning to `Cc1ccc(OS(=O)(=O)c2cccc(C(F)(F)F)c2)c(-c2cc(C3CCCNC3)n(CCN[C@@H]3CCNC3)n2)c1` (some centres not stated), the outcome in [2] was inactive. With `Cc1ccc(OS(=O)(=O)c2cccc(C(F)(F)F)c2)c(-c2cc(-c3ccccc3)n(CC(=O)N[C@@H]3CCNC3)n2)c1`, the result in series [3], in series [6], in series [10], in series [13] and in series [2] was Active. Also, the Activity result in series [4] is on record as “Non-toxic”. For the same molecule, the inhibition entry in series [5], in series [1] and in series [11] was “Active” in each case. Moreover, the Stability result in series [7] and in [9] was “Stable” each time. In addition, the inhibition result in [8] was “inactive”. For the same molecule, the T1/2 in [12] turned out to be 3.2 min. Also, the TGI entry in [14] was “Active”. As to `Cc1ccc(OS(=O)(=O)c2cccc(C(F)(F)F)c2)c(-c2cc(-c3ccccc3)n(CC(=O)O[C@@H]3CCNC3)n2)c1`, the inhibition entry in series [1] was “Active”. The same measure, in the same setting: the same measure for `Cc1ccc(OS(=O)(=O)c2cccc(C(F)(F)F)c2)c(-c2cc(-c3ccccc3)n(CC(=O)NC(C)(C)CO)n2)c1`: “Active”; for `Cc1ccc(OCc2cccc(C(F)(F)F)c2)c(-c2cc(-c3ccccc3)n(CCN[C@@H]3CCNC3)n2)c1`: “Active”. Take `Cc1ccc(OS(=O)(=O)c2cccc(Cl)c2)c(-c2cc(-c3ccccc3)n(CCN[C@@H]3CCNC3)n2)c1`: the inhibition entry in series [1] is “Active”. In the case of `Cc1ccc(OS(=O)(=O)c2cccc(C(F)(F)F)c2)c(-c2cc(-c3ccccc3)n(CC(=O)NCc3cnccn3)n2)c1`, in series [1], the inhibition entry is “Active”. `CC(C)=CCOC(=O)Cn1nc(-c2cc(C)ccc2OS(=O)(=O)c2cccc(C(F)(F)F)c2)cc1-c1ccccc1`: the inhibition result in series [1] is “Active”. For `Cc1ccc(OS(=O)(=O)c2cccc(C(F)(F)F)c2)c(-c2cc(-c3ccccc3)n(CC(=O)N[C@@H]3CCN(C(=O)CCc4ccccc4)C3)n2)c1`, the inhibition result in series [1] was “Active”. With `Cc1ccc(OS(=O)(=O)c2cccc(C(F)(F)F)c2)c(-c2cc(-c3ccccc3)n(CC(=O)N[C@@H]3CCN(C)C3)n2)c1`, the inhibition entry in series [1] is “Active”.

For the molecule `Cc1ccc(OS(=O)(=O)c2cccc(C(F)(F)F)c2)c(-c2cc(-c3ccccc3)n(CC(=O)NCCCN3CCCC3=O)n2)c1`, in series [1], the inhibition entry is “Active”. On the same count and under the same terms, as for `Cc1ccc(OS(=O)(=O)c2cccc(C(F)(F)F)c2)c(-c2cc(-c3ccccc3)n(CC(=O)OCc3cc(C)on3)n2)c1`, the entry is “Active”; as for `Cc1ccc(OS(=O)(=O)c2cccc(C(F)(F)F)c2)c(-c2cc(-c3ccccc3)n(CC(=O)N[C@@H]3CCN(C(=O)CN4CCOCC4)C3)n2)c1`, “Active”. On to `Cc1ccc(OC(=O)c2cccc(C(F)(F)F)c2)c(-c2cc(-c3ccccc3)n(CCN[C@@H]3CCNC3)n2)c1`, for which the inhibition result in series [1] is “Active”.

As for `Cc1ccc(OS(=O)(=O)c2cccc(C(F)(F)F)c2)c(-c2cc(-c3ccccc3)n(CC(=O)OCc3ccccc3)n2)c1`, in series [1], the inhibition entry is “Active”. Still for that read-out and setting: the same measure for `Cc1ccc(OS(=O)(=O)c2ccc(C(F)(F)F)nc2)c(-c2cc(-c3ccccc3)n(CCN[C@@H]3CCNC3)n2)c1`: “Active”; for `Cc1ccc(OS(=O)(=O)c2cccc(C(F)(F)F)c2)c(-c2cc(-c3ccccc3)n(CC(=O)N[C@H]3CCNC3)n2)c1`: “Active”. With `Cc1ccc(OS(=O)(=O)c2cccc(C(F)(F)F)c2)c(-c2cc(C3CCCN(C(=O)N[C@@H]4CCNC4)C3)n(CCN[C@@H]3CCNC3)n2)c1` (some centres not stated), the result in series [2] was inactive. In the case of `Cc1ccc(OS(=O)(=O)c2cccc(C(F)(F)F)c2)c(-c2cc(-c3ccccc3)n(CC(=O)O)n2)c1`, the inhibition result in series [1] is “Active”.

Take `CC(C)C[C@H](NC(=O)[C@H](CCc1ccccc1)NC(=O)CN1CCOCC1)C(=O)N[C@@H](Cc1ccccc1)C(=O)N[C@@H](CC(C)C)C(=O)[C@@]1(C)CO1` [CARFILZOMIB]: the Activity result in [4] was “Toxic”. As for `Cc1ccc(OS(=O)(=O)c2ccc(F)c([N+](=O)[O-])c2)c(-c2cc(-c3ccccc3)n(CCN[C@@H]3CCNC3)n2)c1`, the Activity in [15] was found to be 200%. The inhibition result in series [1] was “Active”. Take `Cc1ccc(OS(=O)(=O)c2cccc(C(F)(F)F)c2)c(-c2cc(-c3ccccc3)n(CC(=O)NCc3ccccc3)n2)c1`: the inhibition result in series [1] is “Active”. Consider `Cc1ccc(OS(=O)(=O)c2cccc(C(F)(F)F)c2)c(-c2cc(-c3ccccc3)n(CC(=O)NCC(C)(C)C)n2)c1`, for which the inhibition result in series [1] was “Active”. With `Cc1ccc(OS(=O)(=O)c2cccc(C(F)(F)F)c2)c(-c2cc(-c3ccccc3)n(CC(=O)OCc3ccc(C)o3)n2)c1`, the inhibition result in series [1] was “Active”. Turning to `CCOCCS(=O)(=O)Oc1ccc(C)cc1-c1cc(-c2ccccc2)n(CCN[C@@H]2CCNC2)n1`, the inhibition entry in series [1] is “Active”. With `Cc1ccc(OS(=O)(=O)c2cccc(C(F)(F)F)c2)c(-c2cc(-c3ccccc3)n(CC(=O)NCCN3CCOCC3)n2)c1`, in series [1], the inhibition result is “Active”. For the molecule `Cc1ccc(OS(=O)(=O)c2cccc(C(F)(F)F)c2)c(-c2cc(-c3ccccc3)n(CC(=O)NC[C@@H]3CCCO3)n2)c1`, the inhibition result in series [1] is “Active”.

As for `CC(=O)N1CC[C@@H](NC(=O)Cn2nc(-c3cc(C)ccc3OS(=O)(=O)c3cccc(C(F)(F)F)c3)cc2-c2ccccc2)C1`, the inhibition result in series [1] was “Active”. Molecule `CC1=C(COC(=O)Cn2nc(-c3cc(C)ccc3OS(=O)(=O)c3cccc(C(F)(F)F)c3)cc2-c2ccccc2)Cc2ccccc21` returned an Activity in series [15] of 200%. For the same molecule, the inhibition result in series [1] was “Active”.

In the case of `Cc1ccc(OS(=O)(=O)c2ccc3c(c2)OCCO3)c(-c2cc(-c3ccccc3)n(CCN[C@@H]3CCNC3)n2)c1`, in series [1], the inhibition result is “Active”. Still for that read-out and setting: as for `Cc1ccc(OS(=O)(=O)c2cccc(C(F)(F)F)c2)c(-c2cc(-c3ccccc3)n(CC(=O)N(C)CC[C@@H](Oc3ccccc3)c3ccccc3)n2)c1`, the entry is “Active”. For `Cc1ccc(OS(=O)(=O)c2cccc(C(F)(F)F)c2)c(-c2cc(-c3ccccc3)n(CC(=O)OCc3cccc(O)c3C)n2)c1`, the inhibition entry in [1] was “Active”. Take `Cc1ccc(OS(=O)(=O)c2cccc(C(F)(F)F)c2)c(-c2cc(-c3ccccc3)n(CC(=O)N(C)C)n2)c1`: the inhibition entry in series [1] is “Active”. Same read-out and setting: as for `Cc1ccc(OS(=O)(=O)c2ccc(Br)cc2OC(F)(F)F)c(-c2cc(-c3ccccc3)n(CCN[C@@H]3CCNC3)n2)c1`, the entry is “Active”. Consider `Cc1ccc(OS(=O)(=O)c2cccc(C(F)(F)F)c2)c(-c2cc(C3CCCCC3)n(CCN[C@@H]3CCNC3)n2)c1`, for which, in [2], the result was inactive.
